Data reported in ChEMBL document CHEMBL1139347, “Total synthesis and cytoprotective properties of dykellic acid” (J Med Chem, 2009).
The source made the active and inactive calls. The rule behind the calls is not given here.

Tests used:
U-937 [1] = assay: Cytoprotective activity against 1.5 uM etoposide-induced cell death in human U937 cells pretreated for 5 hrs measured after 24 hrs by cell flow cytometry using propidium iodide staining relative to control; format: functional, cell-based
Procedure, shortened: (§1)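 U-937 suspension cells preincubated 5 h across a concentration range, then challenged with etoposide (final 1.5 µM) or rotenone (final 5 µM). Death scored 24 h later by propidium iodide staining and flow cytometry. Percent protection derived from live-cell fraction relative to vehicle-only and toxin-only controls. SDM from n = 3, each run in triplicate.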

U-937 [2] = assay: Cytoprotective activity against 20 uM rotenone-induced intracellular ROS production in human U937 cells at 100 uM pretreated for 5 hrs by dihydroethidium dye reduction assay; format: functional, cell-based
Procedure, shortened: (§2)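 U-937 cells exposed 5 h to a range of test concentrations or α-tocopherol (100 µM), then rotenone added (final 20 µM). After 40 min, dichlorodihydrofluorescein diacetate (peroxides) or dihydroethidium (superoxide, forming ethidium) added, and cellular fluorescence read by flow cytometry. Compared with vehicle+rotenone control. SDM from n = 3, each in triplicate.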

U-937 [3] = assay: Cytoprotective activity against 5 uM rotenone-induced cell death in human U937 cells pretreated for 5 hrs measured after 24 hrs by cell flow cytometry using propidium iodide staining relative to control; format: functional, cell-based; procedure, shortened: as §1
U-937 [4] = assay: Cytoprotective activity against 50 uM N-methyl-N'-nitro-N-nitrosoguanidine-induced cell death in human U937 cells pretreated for 5 hrs measured after 24 hrs by cell flow cytometry using propidium iodide staining relative to control; format: functional, cell-based
Procedure, shortened: (§3)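 Protection of U-937 cells against H2O2 or MNNG: 5 h preincubation with a range of concentrations before toxin addition, then viability measured after 24 h by propidium iodide staining and flow cytometry. Reported as percent protection versus vehicle-only and toxin-only control cells.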

U-937 [5] = assay: Cytoprotective activity against 50 uM H2O2-induced cell death in human U937 cells pretreated for 5 hrs measured after 24 hrs by cell flow cytometry using propidium iodide staining relative to control; format: functional, cell-based; procedure, shortened: as §3
U-937 [6] = assay: Antiapoptotic activity in human U937 cells assessed as reduction of 1.5 uM etoposide-induced caspase-3/7 like activity pretreated for 5 hrs measured after 24 hrs relative to control; format: functional, cell-based
Procedure, shortened: (§4)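 U-937 cells pretreated 5 h with Z-VAD-fmk (100 nM) or a range of test concentrations, then etoposide added (final 1.5 µM) for 24 h. Cells moved to caspase assay buffer, lysed, and given Ac-DEVD-pNA (final 200 µM). pNA release per minute read at 405 nm. DMSO 1% in all wells. Vehicle+etoposide set to 1.0, vehicle alone set to 0. Triplicate, representative of three experiments.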

U-937 [7] = assay: Antiapoptotic activity in human U937 cells assessed as reduction of 1.5 uM etoposide-induced caspase-3/7 like activity at 100 nM pretreated for 5 hrs measured after 24 hrs relative to control; format: functional, cell-based; procedure, shortened: as §4
Caspase-3 (Homo sapiens) = biological target: T1, Caspase-3 (Homo sapiens) (UniProt P42574); assay: Inhibition of recombinant caspase 3 activity expressed in Escherichia coli BL21 (DE3) assessed as p-nitroaniline release using Ac-DEVD-pNA substrate up to 100 uM
T1 sequence (whole entry): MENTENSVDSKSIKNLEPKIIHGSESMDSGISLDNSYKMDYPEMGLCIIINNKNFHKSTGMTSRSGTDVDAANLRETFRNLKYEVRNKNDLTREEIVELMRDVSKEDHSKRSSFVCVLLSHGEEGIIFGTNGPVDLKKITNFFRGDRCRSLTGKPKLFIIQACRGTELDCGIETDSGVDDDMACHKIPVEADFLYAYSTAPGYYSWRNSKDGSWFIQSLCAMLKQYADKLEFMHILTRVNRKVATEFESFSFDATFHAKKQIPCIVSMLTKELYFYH
Procedure, shortened: (§5)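 Recombinant purified caspase-3, -6, -7 and -8 were run as full Michaelis-Menten curves (velocity vs substrate concentration) at several test concentrations up to 100 µM. Hydrolytic pNA release was followed from enzyme-specific tetrapeptide substrates: Ac-DEVD-pNA for caspase-3 and -7, Ac-VEID-pNA for caspase-6, Ac-IETD-pNA for caspase-8. Kinetics given as kcat/KM.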

Caspase-6 (Homo sapiens) = biological target: T2, Caspase-6 (Homo sapiens) (UniProt P55212); assay: Inhibition of recombinant caspase 6 activity expressed in Escherichia coli BL21 (DE3) assessed as p-nitroaniline release using Ac-VEID-pNA substrate up to 100 uM; procedure, shortened: as §5
T2 sequence (whole entry): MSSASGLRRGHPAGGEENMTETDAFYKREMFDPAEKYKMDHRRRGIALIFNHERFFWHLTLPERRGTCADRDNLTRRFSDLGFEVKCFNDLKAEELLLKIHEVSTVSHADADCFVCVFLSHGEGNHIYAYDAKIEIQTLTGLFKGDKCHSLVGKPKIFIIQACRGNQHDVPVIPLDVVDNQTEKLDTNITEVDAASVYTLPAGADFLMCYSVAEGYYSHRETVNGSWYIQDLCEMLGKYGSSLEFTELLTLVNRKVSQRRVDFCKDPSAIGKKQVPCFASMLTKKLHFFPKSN

Caspase-7 (Homo sapiens) = biological target: T3, Caspase-7 (Homo sapiens) (UniProt P55210); assay: Inhibition of recombinant caspase 7 activity expressed in Escherichia coli BL21 (DE3) assessed as p-nitroaniline release using Ac-DEVD-pNA substrate up to 100 uM; procedure, shortened: as §5
T3 sequence (whole entry): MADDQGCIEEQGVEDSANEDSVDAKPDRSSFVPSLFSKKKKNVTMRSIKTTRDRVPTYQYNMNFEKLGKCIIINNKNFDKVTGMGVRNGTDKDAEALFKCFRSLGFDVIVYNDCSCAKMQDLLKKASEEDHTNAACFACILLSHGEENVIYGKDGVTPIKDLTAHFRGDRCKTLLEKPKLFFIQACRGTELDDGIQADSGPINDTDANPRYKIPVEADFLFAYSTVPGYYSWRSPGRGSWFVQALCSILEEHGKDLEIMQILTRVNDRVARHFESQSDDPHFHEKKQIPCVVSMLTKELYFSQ

Caspase-8 (Homo sapiens) = Caspase-8 (Homo sapiens) (UniProt Q14790); assay: Inhibition of recombinant caspase 8 activity expressed in Escherichia coli BL21 (DE3) assessed as p-nitroaniline release using Ac-IETD-pNA substrate up to 100 uM; procedure, shortened: as §5
Chain of Caspase-8 (Homo sapiens) (Q14790 217-374 limits assumed): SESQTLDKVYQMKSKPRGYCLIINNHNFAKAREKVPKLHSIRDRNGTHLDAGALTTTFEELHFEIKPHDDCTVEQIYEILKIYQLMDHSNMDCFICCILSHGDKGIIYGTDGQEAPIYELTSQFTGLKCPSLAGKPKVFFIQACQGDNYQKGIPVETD
Chain of Caspase-8 (Homo sapiens) (Q14790 385-479 limits assumed): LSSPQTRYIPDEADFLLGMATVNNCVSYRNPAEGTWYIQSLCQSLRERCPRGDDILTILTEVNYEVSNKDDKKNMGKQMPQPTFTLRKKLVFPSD

U-937 [8] = assay: Cytoprotective activity against 20 uM rotenone-induced intracellular ROS production in human U937 cells at 100 uM pretreated for 5 hrs by 2,7-dichlorodihydrofluorescein dye reduction assay; format: functional, cell-based; procedure, shortened: as §2

C=C1C=CC(=O)OC1CCCCC (centres undefined)
Activity (U-937 [1]): inactive

C=C1C=C(CCC(=O)OC)C(=O)OC1/C=C/C=C/C (centres undefined)
Activity (U-937 [1]): inactive

C=C1C=C(CCC(=O)O)C(=O)OC1/C=C/C=C/C (centres undefined)
Activity (U-937 [2]): inactive
Activity (U-937 [3]): Dose-dependent effect
Activity (U-937 [4]): Dose-dependent effect
Activity (U-937 [5]): inactive
Activity (U-937 [6]): Active
Activity (U-937 [7]): inactive
Activity (Caspase-3 (Homo sapiens)): inactive
Activity (Caspase-6 (Homo sapiens)): inactive
Activity (Caspase-7 (Homo sapiens)): inactive
Activity (Caspase-8 (Homo sapiens)): inactive
Activity (U-937 [8]): inactive

Cc1c(C)c2c(c(C)c1O)CC[C@@](C)(CCC[C@H](C)CCC[C@H](C)CCCC(C)C)O2
Activity (U-937 [2]): Active
Activity (U-937 [8]): Active

C=C1C=C(CCC(=O)O)C(=O)OC1/C=C/C=CC (centres undefined)
Activity (U-937 [1]): Active

C=C1C=CC(=O)OC1/C=C/C=C/C (centres undefined)
Activity (U-937 [1]): inactive

C=C1C=CC(=O)OC1/C=C/CCC (centres undefined)
Activity (U-937 [1]): inactive

C=C1C=C(CCC(=O)OC)C(=O)OC1CCCCC (centres undefined)
Activity (U-937 [1]): inactive
